In ChEMBL document CHEMBL1148951, “New macrolides from the sponge Chondrosia corticata” (2004):
In brackets after ≈: the same amount, converted by molar mass.

Columns and labels:
Type in all cases: functional
K562 = assay: Cytotoxicity against human K562 cells by MTT assay; conditions: read-out: LC50 (the source's name)
Candida albicans = assay: Antifungal activity against Candida albicans at 2 ug/disk by paper disk method; conditions: read-out: IZ
How it was run: (§1)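 Paper disk diffusion assay with 2 µg of compound loaded per disk. The read-out is the diameter of the clear zone around the disk.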

Aspergillus niger = assay: Antifungal activity against Aspergillus niger at 2 ug/disk by paper disk method; conditions: read-out: IZ; how it was run: as §1

SMILES | CC50 (K562) [µg/mL] | zone of inhibition at 2 µg/disc (Candida albicans) [mm] | zone of inhibition at 2 µg/disc (Aspergillus niger) [mm]
COC(=O)c1coc(/C=C/CCC(C)C(CC(OC)C(C)CCC(=O)C(C)C(C/C=C/N(C)C=O)OC)OC(=O)CC(O)C/C=C/C(=O)C(C)C(OC)c2coc(C(N)=O)n2)n1 (stereo not drawn) [HALISHIGAMIDE D] | 92 (≈ 105 µM) |  | 
COC(CC1OC(=O)CC(O)CC(O)CC(=O)C(C)C(OC)c2coc(n2)-c2coc(n2)-c2coc(n2)/C=C/CCC1C)C(C)CCC(=O)C(C)C(C/C=C/N(C)C=O)OC (stereo not drawn) [JASPISAMIDE A] | 0.31 (≈ 0.363 µM) | 18 | 10
COC(CC1OC(=O)CC(O)C/C=C\C(=O)C(C)C(OC)c2coc(n2)-c2coc(n2)-c2coc(n2)/C=C\CCC1C)C(C)CCC(=O)C(C)C(C/C=C/N(C)C=O)OC (stereo not drawn) | 0.9 (≈ 1.08 µM) | 10 | 10
COC(CC1OC(=O)CC(O)C/C=C/C(=O)C(C)C(OC)c2coc(n2)-c2coc(n2)-c2coc(n2)/C=C/CCC1C)C(C)CCC(=O)C(C)C(C/C=C/N(C)C=O)OC (stereo not drawn) [HALICHONDRAMIDE] | 0.19 (≈ 0.227 µM) | 18 | 21
COC(CC1OC(=O)CC(O)CCCC(=O)C(C)C(OC)c2coc(n2)-c2coc(n2)-c2coc(n2)/C=C/CCC1C)C(C)CCC(=O)C(C)C(C/C=C/N(C)C=O)OC (stereo not drawn) [DIHYDROHALICHONDRAMIDE] | 0.32 (≈ 0.381 µM) | 19 | 11
COC(CC1OC(=O)CC(O)/C=C/CC(=O)C(C)C(OC)c2coc(n2)-c2coc(n2)-c2coc(n2)/C=C/CCC1C)C(C)CCC(=O)C(C)C(C/C=C/N(C)C=O)OC (stereo not drawn) [NEOHALICHONDRAMIDE] | 0.38 (≈ 0.454 µM) | 20 | 15
COC(=O)c1nc(-c2nc(C(OC)C(C)C(=O)/C=C/CC(O)CC(=O)OC(CC(OC)C(C)CCC(=O)C(C)C(C/C=C/N(C)C=O)OC)C(C)CC/C=C/C(N)=O)co2)co1 (stereo not drawn) [SECOHALICHONDRAMIDE] | > 500 | 15 | 
